Measured values published in ChEMBL document CHEMBL1137079, “Synthesis and structure-activity relationships of 3-aminobenzophenones as antimitotic agents” (J Med Chem, 2004).

Legend:
KB [1] = assay: In vitro cytotoxic activity against human KB cell line of epidermoid carcinoma; assay type: functional, cell-based
How it was run: (§1)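 Cells kept in RPMI-1640 with 5% fetal bovine serum; log-phase cells seeded at 5000 cells/mL/well, exposed to various drug concentrations for 72 h. Growth read by methylene blue dye assay; IC50 (50% growth inhibition versus control) derived graphically. Mean and SD of at least three independent experiments.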

TSGH = assay: In vitro cytotoxic activity against human TSGH cell line of stomach carcinoma; assay type: functional, cell-based; how it was run: as §1
KB [2] = assay: In vitro cytotoxic activity against human KB-VIN10 cell line overexpressing P-gp 170/MDR; assay type: functional, cell-based
How it was run: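 Vincristine-selected P-gp170/MDR-overexpressing KB line, maintained with 10 nM vincristine, then grown drug-free for 3 days before use. Log-phase cells seeded at 5000 cells/mL/well, exposed 72 h to various drug concentrations; methylene blue dye readout, IC50 (50% growth inhibition versus control) taken graphically. Mean and SD, at least three independent experiments.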

HT-29 = assay: In vitro cytotoxic activity against human HT-29 cell line of colorectal carcinoma; assay type: functional, cell-based; how it was run: as §1
Tubulin = Tubulin (Bos taurus, UniProt Q6B856+Q862L2+Q862F3); assay: Inhibitory concentration required against MAP-rich tubulin polymerization; assay type: functional
[3] = target: Tubulin alpha chain (Sus scrofa) (UniProt P02550); assay: Ability to inhibit 3[H]Colchicine binding to colchicine-binding domain of tubulin; Weak inhibition
[4] = target: Tubulin alpha chain (Sus scrofa) (UniProt P02550); assay: Ability to inhibit 3[H]Colchicine binding to colchicine-binding domain of tubulin; effective inhibition
[5] = target: Tubulin alpha chain (Sus scrofa) (UniProt P02550); assay: Ability to inhibit 3[H]Colchicine binding to colchicine-binding domain of tubulin; Strong inhibition

Sequence of Tubulin alpha chain (Sus scrofa) (P02550 whole entry, looked up, the tested form may be a part): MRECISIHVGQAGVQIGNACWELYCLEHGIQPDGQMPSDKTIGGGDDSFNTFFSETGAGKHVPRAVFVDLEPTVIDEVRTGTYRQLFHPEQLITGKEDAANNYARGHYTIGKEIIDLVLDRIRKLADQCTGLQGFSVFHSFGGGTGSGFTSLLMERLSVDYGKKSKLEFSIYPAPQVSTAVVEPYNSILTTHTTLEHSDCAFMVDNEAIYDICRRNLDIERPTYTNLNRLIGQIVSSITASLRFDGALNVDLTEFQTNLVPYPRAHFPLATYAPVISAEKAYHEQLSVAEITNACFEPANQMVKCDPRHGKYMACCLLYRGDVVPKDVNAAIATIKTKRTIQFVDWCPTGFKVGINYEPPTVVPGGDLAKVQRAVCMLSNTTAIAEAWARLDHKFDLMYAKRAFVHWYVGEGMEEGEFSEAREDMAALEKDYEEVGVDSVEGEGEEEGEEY

IC50 (Tubulin) [nM] | inhibition [3] | inhibition [4] | inhibition [5] | Structure (SMILES) | IC50 (KB [1]) [nM] | IC50 (TSGH) [nM] | IC50 (KB [2]) [nM] | IC50 (HT-29) [nM]
2900 | Weak inhibition |  |  | COc1ccc(N)cc1C(=O)c1cc(OC)c(OC)c(OC)c1 | 306 | 497 | 324 | 400
1000 |  |  |  | COc1ccc(N)c(C(=O)c2cc(OC)c(OC)c(OC)c2)c1 | 127 | 100 | 352 | 148
11000 |  |  |  | COc1cc(C(=O)c2ccc(Cl)c(N)c2)cc(OC)c1OC | 800 | 4000 | 3800 | 4000
2600 |  |  |  | COc1cc(N)cc(C(=O)c2cc(OC)c(OC)c(OC)c2)c1 | 590 | 157 | 307 | 163
300 |  |  | Strong inhibition | COc1ccc(C(=O)c2cc(OC)c(OC)c(OC)c2)cc1N | 32 | 33 | 31 | 33
400 |  |  | Strong inhibition | COc1ccc(C(=O)c2cc(OC)c(OC)c(OC)c2)c(N)c1 | 32 | 26 | 24 | 42
700 |  |  |  | CCOc1ccc(C(=O)c2cc(OC)c(OC)c(OC)c2)cc1N | 59 | 42 | 40 | 45
17000 |  |  |  | COc1cc(C(=O)c2cc(N)cc(Cl)c2)cc(OC)c1OC | 1400 | 1500 | 2900 | 1900
400 |  |  |  | COc1ccc(C(=O)c2cc(OC)c(OC)c(OC)c2)cc1O [PHENSTATIN] | 30 | 170 | 30 | 560

The next lines start with the compound.

Structure (SMILES) | IC50 (Tubulin) [nM] | inhibition [3] | inhibition [4] | inhibition [5] | IC50 (KB [1]) [nM] | IC50 (TSGH) [nM] | IC50 (KB [2]) [nM] | IC50 (HT-29) [nM]
COc1ccc(/C=C\c2cc(OC)c(OC)c(OC)c2)cc1O [COMBRETASTATIN A4] |  |  |  |  | 2.1 | 45 | 2.4 | 260
CCCOc1ccc(C(=O)c2cc(OC)c(OC)c(OC)c2)cc1N | 42000 |  |  |  | 3800 | 4800 | 8600 | 9000
COc1cc(C(=O)c2cc(Cl)ccc2N)cc(OC)c1OC | 100 |  |  |  | 195 | 185 | 162 | 218
COc1cc(C(=O)c2cc(N)ccc2Cl)cc(OC)c1OC | 600 |  | effective inhibition |  | 180 | 157 | 125 | 163
COc1ccc(/C=C\c2cc(OC)c(OC)c(OC)c2)cc1N |  |  |  |  | 8.2 | 7.7 | 7.5 | 7.9
COc1cc(C(=O)c2ccc(OC(C)C)c(N)c2)cc(OC)c1OC | 6400 |  |  |  | 900 | 900 | 800 | 1300
COc1ccc(Cc2cc(OC)c(OC)c(OC)c2)cc1N | > 50000 |  |  |  | > 10000 | > 10000 | > 10000 | > 10000
COc1cc(C(=O)c2ccc(Cl)cc2N)cc(OC)c1OC | 2700 |  |  |  | 710 | 800 | 800 | 1000
